The structures appear in SMILES notation. Values after ≈ are worked out from the molar mass of the structure shown. Active and inactive are the calls of the source. The rule behind the calls is not given here.

Test system in one assay: not listed separately
As to the kind of experiment: Antibacterial activity against Proteus vulgaris NCTC 4175 strain; na = not active.
Details: not given
In kind it is functional.
With `CCn1cc(NC(=O)c2nc(NC(=O)c3nc(NC=O)cn3CC)cn2CC)nc1C(=O)NCCCN(C)C`, the MIC result is “inactive”.

For the molecule `CC(C)n1cc(NC(=O)c2cc(NC(=O)c3cc(NC=O)cn3C(C)C)cn2C)cc1C(=O)NCCCN(C)C`, the MIC entry was “inactive”.

Consider `CC(C)n1cc(NC(=O)c2cc(NC=O)cn2C)cc1C(=O)Nc1cc(C(=O)NCCCN2CCOCC2)n(C)c1`, for which the MIC entry is “inactive”.

Turning to `CC(=O)Nc1cc(C(=O)Nc2cc(C(=O)Nc3nc(C(=O)NCCCN(C)C)c(C(C)C)s3)n(C)c2)n(C)c1`, the MIC result was “inactive”.

The subject of a further assay is Klebsiella aerogenes. Nature of the assay: Antibacterial activity against Klebsiella aerogenes WRL CN 345 strain; na = not active. In kind it is functional, organism-based.
Details: not given
As to `CCn1cc(NC(=O)c2nc(NC(=O)c3nc(NC=O)cn3CC)cn2CC)nc1C(=O)NCCCN(C)C`, the MIC entry was “inactive”.

With `CC(C)n1cc(NC(=O)c2cc(NC(=O)c3cc(NC=O)cn3C(C)C)cn2C)cc1C(=O)NCCCN(C)C`, the MIC entry was “inactive”.

In the case of `CC(C)n1cc(NC(=O)c2cc(NC=O)cn2C)cc1C(=O)Nc1cc(C(=O)NCCCN2CCOCC2)n(C)c1`, the MIC result was “inactive”.

For the molecule `CC(=O)Nc1cc(C(=O)Nc2cc(C(=O)Nc3nc(C(=O)NCCCN(C)C)c(C(C)C)s3)n(C)c2)n(C)c1`, the MIC entry is “inactive”.

The next assay has as its system Staphylococcus aureus. As to the kind of experiment: Antibacterial activity against Staphylococcus aureus NCTC 6571 strain. In kind it is functional.
Details: not given
Molecule `CCn1cc(NC(=O)c2nc(NC(=O)c3nc(NC=O)cn3CC)cn2CC)nc1C(=O)NCCCN(C)C` came in with an MIC of 19 µM (≈ 10.3 µg/mL).

In another assay the test system is Staphylococcus aureus. As to the kind of experiment: Antibacterial activity against MRSA PHLS M1 strain; na = not active. In kind it is functional, organism-based.
Details: not given
As for `CCn1cc(NC(=O)c2nc(NC(=O)c3nc(NC=O)cn3CC)cn2CC)nc1C(=O)NCCCN(C)C`, the MIC entry is “inactive”.

In the case of `CC(C)n1cc(NC(=O)c2cc(NC=O)cn2C)cc1C(=O)Nc1cc(C(=O)NCCCN2CCOCC2)n(C)c1`, the MIC result was “inactive”.

Regarding `CC(=O)Nc1cc(C(=O)Nc2cc(C(=O)Nc3nc(C(=O)NCCCN(C)C)c(C(C)C)s3)n(C)c2)n(C)c1`, the MIC result is “inactive”.

Another assay deals with Aspergillus nidulans. Nature of the assay: Antifungal activity against Aspergillus nidulans CABI 0160037 strain; na = not active.
Details: not given
In kind it is functional.
With `CCn1cc(NC(=O)c2nc(NC(=O)c3nc(NC=O)cn3CC)cn2CC)nc1C(=O)NCCCN(C)C`, the MIC result was “inactive”.

As for `CC(C)n1cc(NC(=O)c2cc(NC=O)cn2C)cc1C(=O)Nc1cc(C(=O)NCCCN2CCOCC2)n(C)c1`, the MIC entry is “inactive”.

The subject of another assay is Enterococcus faecalis. Nature of the assay: Antibacterial activity against Streptococcus faecalis NCTC 775 strain; na = not active. In kind it is functional, organism-based.
Details: not given
As for `CCn1cc(NC(=O)c2nc(NC(=O)c3nc(NC=O)cn3CC)cn2CC)nc1C(=O)NCCCN(C)C`, the MIC result is “inactive”.

Consider `CC(C)n1cc(NC(=O)c2cc(NC(=O)c3cc(NC=O)cn3C(C)C)cn2C)cc1C(=O)NCCCN(C)C`, for which the MIC result is “inactive”.

`CC(C)n1cc(NC(=O)c2cc(NC=O)cn2C)cc1C(=O)Nc1cc(C(=O)NCCCN2CCOCC2)n(C)c1`: the MIC entry was “inactive”.

In the next assay the test system is Enterococcus faecalis. As to the kind of experiment: Antibacterial activity against Streptococcus faecalis NCTC 775 strain. In kind it is functional.
Details: not given
`CC(=O)Nc1cc(C(=O)Nc2cc(C(=O)Nc3nc(C(=O)NCCCN(C)C)c(C(C)C)s3)n(C)c2)n(C)c1`: the lowest concentration to inhibit growth (MIC) was 74.5 µM (≈ 41.5 µg/mL).

In another assay the test system is Escherichia coli. Nature of the assay: Antibacterial activity against Escherichia coli NCTC 9001 strain. In kind it is functional, organism-based.
Details: not given
As for `CCn1cc(NC(=O)c2nc(NC(=O)c3nc(NC=O)cn3CC)cn2CC)nc1C(=O)NCCCN(C)C`, the MIC result is “inactive”.

As to `CC(C)n1cc(NC(=O)c2cc(NC(=O)c3cc(NC=O)cn3C(C)C)cn2C)cc1C(=O)NCCCN(C)C`, the MIC result is “inactive”.

On to `CC(C)n1cc(NC(=O)c2cc(NC=O)cn2C)cc1C(=O)Nc1cc(C(=O)NCCCN2CCOCC2)n(C)c1`, for which the MIC result is “inactive”.

Turning to `CC(=O)Nc1cc(C(=O)Nc2cc(C(=O)Nc3nc(C(=O)NCCCN(C)C)c(C(C)C)s3)n(C)c2)n(C)c1`, the MIC result is “inactive”.

A further assay relates to Mycolicibacterium fortuitum. Nature of the assay: Antibacterial activity against Mycobacterium fortuitum NCTC 10394 strain; na = not active.
Details: not given
In kind it is functional, organism-based.
For `CCn1cc(NC(=O)c2nc(NC(=O)c3nc(NC=O)cn3CC)cn2CC)nc1C(=O)NCCCN(C)C`, the MIC entry was “inactive”.

On to `CC(C)n1cc(NC(=O)c2cc(NC(=O)c3cc(NC=O)cn3C(C)C)cn2C)cc1C(=O)NCCCN(C)C`, for which the MIC entry is “inactive”.

Consider `CC(C)n1cc(NC(=O)c2cc(NC=O)cn2C)cc1C(=O)Nc1cc(C(=O)NCCCN2CCOCC2)n(C)c1`, for which the MIC result is “inactive”.

With `CC(=O)Nc1cc(C(=O)Nc2cc(C(=O)Nc3nc(C(=O)NCCCN(C)C)c(C(C)C)s3)n(C)c2)n(C)c1`, the MIC result is “inactive”.

A further assay concerns Staphylococcus aureus. As to the kind of experiment: Antibacterial activity against Staphylococcus aureus NCTC 6571 strain; na = not active. In kind it is functional, organism-based.
Details: not given
With `CC(C)n1cc(NC(=O)c2cc(NC(=O)c3cc(NC=O)cn3C(C)C)cn2C)cc1C(=O)NCCCN(C)C`, the MIC entry was “inactive”.

Consider `CC(C)n1cc(NC(=O)c2cc(NC=O)cn2C)cc1C(=O)Nc1cc(C(=O)NCCCN2CCOCC2)n(C)c1`, for which the MIC entry is “inactive”.

On to `CC(=O)Nc1cc(C(=O)Nc2cc(C(=O)Nc3nc(C(=O)NCCCN(C)C)c(C(C)C)s3)n(C)c2)n(C)c1`, for which the MIC entry was “inactive”.

In another assay the test system is Aspergillus niger. As to the kind of experiment: Antifungal activity against Aspergillus niger IMI17454 strain; na = not active. In kind it is functional.
Details: not given
As to `CCn1cc(NC(=O)c2nc(NC(=O)c3nc(NC=O)cn3CC)cn2CC)nc1C(=O)NCCCN(C)C`, the MIC result is “inactive”.

Take `CC(C)n1cc(NC(=O)c2cc(NC(=O)c3cc(NC=O)cn3C(C)C)cn2C)cc1C(=O)NCCCN(C)C`: the MIC entry was “inactive”.

Turning to `CC(C)n1cc(NC(=O)c2cc(NC=O)cn2C)cc1C(=O)Nc1cc(C(=O)NCCCN2CCOCC2)n(C)c1`, the MIC result is “inactive”.

The next assay has as its system Enterobacter cloacae. As to the kind of experiment: Antibacterial activity against Enterobacter cloacae NCTC 10005 strain. In kind it is functional, organism-based.
Details: not given
As for `CCn1cc(NC(=O)c2nc(NC(=O)c3nc(NC=O)cn3CC)cn2CC)nc1C(=O)NCCCN(C)C`, the MIC entry was “inactive”.

For `CC(C)n1cc(NC(=O)c2cc(NC(=O)c3cc(NC=O)cn3C(C)C)cn2C)cc1C(=O)NCCCN(C)C`, the MIC entry is “inactive”.

Take `CC(C)n1cc(NC(=O)c2cc(NC=O)cn2C)cc1C(=O)Nc1cc(C(=O)NCCCN2CCOCC2)n(C)c1`: the MIC entry is “inactive”.

In the case of `CC(=O)Nc1cc(C(=O)Nc2cc(C(=O)Nc3nc(C(=O)NCCCN(C)C)c(C(C)C)s3)n(C)c2)n(C)c1`, the MIC result is “inactive”.

The subject of the next assay is Aspergillus nidulans. As to the kind of experiment: Antifungal activity against Aspergillus nidulans CABI 0160037 strain. In kind it is functional.
Details: not given
The molecule `CC(C)n1cc(NC(=O)c2cc(NC(=O)c3cc(NC=O)cn3C(C)C)cn2C)cc1C(=O)NCCCN(C)C` yielded an MIC of 150 µM (≈ 82.9 µg/mL).

Test system in the next assay: not listed separately
Nature of the assay: Antifungal activity against Candida albicans NCPF 3179 strain; na = not active. In kind it is functional.
Details: not given
Consider `CCn1cc(NC(=O)c2nc(NC(=O)c3nc(NC=O)cn3CC)cn2CC)nc1C(=O)NCCCN(C)C`, for which the MIC result is “inactive”.

`CC(C)n1cc(NC(=O)c2cc(NC=O)cn2C)cc1C(=O)Nc1cc(C(=O)NCCCN2CCOCC2)n(C)c1`: the MIC entry was “inactive”.

In the case of `CC(=O)Nc1cc(C(=O)Nc2cc(C(=O)Nc3nc(C(=O)NCCCN(C)C)c(C(C)C)s3)n(C)c2)n(C)c1`, the MIC entry is “inactive”.

The next assay concerns Candida albicans. As to the kind of experiment: Antifungal activity against Candida albicans NCPF 3179 strain. Conditions: Candida albicans; read-out: MIC. In kind it is functional.
Take `CC(C)n1cc(NC(=O)c2cc(NC(=O)c3cc(NC=O)cn3C(C)C)cn2C)cc1C(=O)NCCCN(C)C`: the MIC was determined as 75 µM (≈ 41.5 µg/mL).

The subject of another assay is Staphylococcus aureus. As to the kind of experiment: Antibacterial activity against methicillin-resistant Staphylococcus aureus (MRSA) PHLS M1 strain. In kind it is functional.
Details: not given
In short, it runs like this:
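Read-out is the minimum inhibitory concentration, reported in µM. Amoxycillin is tested alongside as the reference antibiotic.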
Molecule `CC(C)n1cc(NC(=O)c2cc(NC(=O)c3cc(NC=O)cn3C(C)C)cn2C)cc1C(=O)NCCCN(C)C` registered an MIC of 150 µM (≈ 82.9 µg/mL).

The next assay concerns Aspergillus niger. As to the kind of experiment: Antifungal activity against Aspergillus niger IMI17454 strain. In kind it is functional. Conditions: Aspergillus niger; read-out: MIC.
Regarding `CC(=O)Nc1cc(C(=O)Nc2cc(C(=O)Nc3nc(C(=O)NCCCN(C)C)c(C(C)C)s3)n(C)c2)n(C)c1`, the MIC was 74.5 µM (≈ 41.5 µg/mL).

As usually defined, the MIC is the lowest concentration found to suppress growth.

The record behind these values is ChEMBL document CHEMBL1137088, “Distamycin analogues with enhanced lipophilicity: synthesis and antimicrobial activity” (2004).
